According to ChEMBL document CHEMBL1128569, “N-acyl-2-substituted-1,3-thiazolidines, a new class of non-narcotic antitussive agents: studies leading to the discovery of ethyl 2-[(2-methoxyphenoxy)methyl]-beta-oxothiazolidine-3-propanoate” (J Med Chem, 1995):

What was measured:
[1] = system: Cavia porcellus; experiment: Antitussive activity by inhibition of irritant citric acid aerosol-induced coughing in guinea pig upon oral administration.; type: functional
How it was run: (§1)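 Male guinea pigs (350-400 g) exposed in a box to 7.5% citric acid aerosol for 5 min, and coughs counted as the basal value. Next day, after overnight fasting, animals (6-8/dose) were gavaged with compound in water or 0.5% methyl cellulose (2 mL/kg) 1 h before re-exposure. Activity is the reduction in coughs versus the basal count. ED50 is the dose giving 50% reduction (Cochran and Snedecor).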

[2] = Acute toxicity was determined in mice upon peroral administration; type: organism-based; conditions: mouse, in vivo, po
How it was run: (§2)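 Swiss mice of both sexes, groups of six, dosed by gavage at several doses up to 1000 mg/kg. Compound dissolved in water or suspended in 0.5% carboxymethyl cellulose, 10 mL/kg. Deaths recorded over 1-7 days. LD50 obtained by logit transformation.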

[3] = Lethality in mice following p.o. administration.; type: ADME, organism-based; conditions: mouse, in vivo, po; how it was run: as §2
[4] = system: Cavia porcellus; experiment: Antitussive activity was evaluated by inhibition of irritant aerosol-induced coughing by (po) administration of 30 mg/kg in guinea pig; type: functional; how it was run: as §1
[5] = system: Cavia porcellus; experiment: Antitussive activity was evaluated by inhibition of irritant citric acid aerosol-induced coughing in guinea pig upon oral administration at 30 mg/kg dose; type: functional; how it was run: as §1
[6] = system: Cavia porcellus; experiment: Inhibition of irritant electrically-induced coughing in guinea pig trachea following p.o. administration.; type: functional; conditions: po
How it was run: (§3)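 Guinea pigs under ketamine (10 mg/kg im) and xylazine (3 mg/kg im) anaesthesia, with an electrode wrapped around the trachea about 1.5 cm above the bifurcation and an indifferent electrode on the dorsal skin. Coughs during stimulation counted as the basal value. Groups of 6-8/dose were gavaged with compound in water or 0.5% methyl cellulose (2 mL/kg). Activity is the cough reduction versus basal. ED50 is the dose giving 50% reduction.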

[7] = system: Cavia porcellus; experiment: Antitussive activity was evaluated by inhibition of irritant electrically-induced coughing in guinea pig trachea upon oral administration at 30 mg/kg; type: functional; how it was run: as §3
[8] = system: Cavia porcellus; experiment: Antitussive activity was evaluated by inhibition of irritant electrically-induced coughing by (po) administration in guinea pig; type: functional; how it was run: as §3
[9] = system: Cavia porcellus; experiment: Antitussive activity was evaluated by inhibition of irritant aerosol-induced coughing by (po) administration in guinea pig; type: functional; how it was run: as §1

For `COc1ccccc1OCC1SCCN1C(C)=O` (configuration not stated), which ED50 [1] is on record?
Its ED50 is 46 mg/kg.

And the LD50 [2]?
Its LD50 is 552 mg/kg.

Which results are given for `COc1ccccc1OCC1SCCN1C(=O)CSC(=O)CN1CCN(C)CC1` (configuration not stated)?
LD50 [3]: > 1000 mg/kg; inhibition in vivo at 30 mg/kg [4]: < 20%

Which inhibition in vivo at 30 mg/kg [5] does the source give for `CCOC(=O)[C@@H]1CSC(COc2ccccc2OC)N1` (some centres not stated) here?
Its inhibition in vivo at 30 mg/kg is < 20%.

What about the LD50 [2] of the same molecule?
Its LD50 is 757 mg/kg.

What does the source list for `CCOCCOCC(=O)N1CCSC1COc1ccccc1OC` (configuration not stated)?
inhibition in vivo at 30 mg/kg [5]: < 20%; LD50 [2]: 916 mg/kg

For `COc1ccccc1OCC1SCCN1C(=O)CC(=O)NCc1ccccn1` (configuration not stated), which ED50 [1] is on record?
The ED50 was 26 mg/kg.

And the ED50 [6]?
Its ED50 is 64 mg/kg.

With `O=C(O)[C@@H]1CSC(CCc2ccccc2O)N1` (some centres not stated) as the molecule, how does the ED50 [6] read?
The ED50 was 45 mg/kg.

And the inhibition in vivo at 30 mg/kg [5]?
Its inhibition in vivo at 30 mg/kg is < 20%.

What about the LD50 [2] of the same molecule?
The LD50 was > 1000 mg/kg.

Which LD50 [3] does the source give for `CC(=O)SCC(=O)Oc1ccccc1OCC1SCCN1C(=O)CSC(C)=O` (configuration not stated) here?
The LD50 was > 1000 mg/kg.

What about the inhibition in vivo at 30 mg/kg [4] of the same molecule?
Its inhibition in vivo at 30 mg/kg is < 20%.

For `COc1ccccc1OCC1SCCN1C(=O)CC(=O)N1CCN(Cc2ccccc2)CC1.Cl` (configuration not stated), which ED50 [1] is on record?
The ED50 was 41 mg/kg.

What about the LD50 [2] of the same molecule?
Its LD50 is 681 mg/kg.

Which ED50 [1] does the source give for `OCC(O)CN1CCN(c2ccccc2)CC1` (configuration not stated) [DROPROPIZINE] here?
Its ED50 is 144 mg/kg.

And the ED50 [6]?
The ED50 was 32 mg/kg.

What does the source list for `CC(=O)SCC(=O)Oc1ccccc1CCC1SCCN1C(=O)CSC(C)=O` (configuration not stated)?
LD50 [3]: > 1000 mg/kg; inhibition in vivo at 30 mg/kg [4]: < 20%

Which inhibition in vivo at 30 mg/kg [5] does the source give for `O=C(O)[C@@H]1CSC(COc2ccccc2O)N1` (some centres not stated) here?
Its inhibition in vivo at 30 mg/kg is < 20%.

And the LD50 [2]?
Its LD50 is > 1000 mg/kg.

What does the source list for `COc1ccccc1OCC1SCCN1C(=O)CC(=O)N1CCN(C)CC1` (configuration not stated)?
ED50 [1]: 27 mg/kg; LD50 [2]: 880 mg/kg

Which results are given for `CNC(=O)CC(=O)N1CCSC1COc1ccccc1OC` (configuration not stated)?
ED50 [1]: 21 mg/kg; ED50 [6]: 22 mg/kg; LD50 [2]: > 1000 mg/kg

Which ED50 [1] does the source give for `CCOC(=O)CC(=O)N1CCS(=O)(=O)C1COc1ccccc1OC` (configuration not stated) here?
The ED50 was 28 mg/kg.

What about the inhibition in vivo at 30 mg/kg [7] of the same molecule?
The inhibition in vivo at 30 mg/kg was < 20%.

What about the LD50 [2] of the same molecule?
Its LD50 is > 1000 mg/kg.

Which results are given for `COc1ccccc1OCC1SCCN1C(=O)CC(=O)O` (configuration not stated)?
ED50 [1]: 20 mg/kg; inhibition in vivo at 30 mg/kg [7]: < 20%; LD50 [2]: > 1000 mg/kg

For `COc1ccccc1OCC1NCCS1` (configuration not stated), which LD50 [2] is on record?
Its LD50 is > 1000 mg/kg.

What does the source list for `CSCC(=O)N1CCSC1COc1ccccc1O` (configuration not stated)?
ED50 [6]: 28 mg/kg; LD50 [2]: > 1000 mg/kg

For `COc1ccccc1OCC1SCCN1C(=O)CSC(=O)c1cccnc1` (configuration not stated), which LD50 [3] is on record?
Its LD50 is > 1000 mg/kg.

What about the inhibition in vivo at 30 mg/kg [4] of the same molecule?
The inhibition in vivo at 30 mg/kg was < 20%.

For `COc1ccccc1OCC1SCCN1C(=O)C(C)(C)C` (configuration not stated), which ED50 [6] is on record?
The ED50 was 24 mg/kg.

And the LD50 [2]?
Its LD50 is > 1000 mg/kg.

For `COc1ccc(OCC2SCCN2C(=O)CSC(C)=O)cc1` (configuration not stated), which ED50 [8] is on record?
The ED50 was 19 mg/kg.

And the LD50 [3]?
Its LD50 is > 1000 mg/kg.

Which ED50 [6] does the source give for `COc1ccccc1OCC1SCCN1C(=O)CSC` (configuration not stated) here?
Its ED50 is 21 mg/kg.

Which ED50 [1] does the source give for `COc1ccccc1OCC1SCCN1C(=O)CN.Cl` (configuration not stated) here?
The ED50 was 57 mg/kg.

What about the LD50 [2] of the same molecule?
Its LD50 is 585 mg/kg.

What does the source list for `CCOC(=O)[C@@H]1CSC(COc2ccccc2OC)N1C(=O)CSC(C)=O` (some centres not stated)?
LD50 [3]: 672 mg/kg; inhibition in vivo at 30 mg/kg [4]: < 20%

With `O=C(O)CC(=O)N1CCSC1COc1ccccc1O` (configuration not stated) as the molecule, how does the ED50 [1] read?
Its ED50 is 25 mg/kg.

And the LD50 [2]?
Its LD50 is 1000 mg/kg.

With `COc1ccccc1OCC1N(C(=O)CS(C)(=O)=O)CC[S+]1[O-]` (configuration not stated) as the molecule, how does the LD50 [2] read?
Its LD50 is > 1000 mg/kg.

Which results are given for `COc1ccccc1OCC1SCCN1C(=O)CSC(=O)c1cc(OC)c(OC)c(OC)c1` (configuration not stated)?
LD50 [3]: > 1000 mg/kg; inhibition in vivo at 30 mg/kg [4]: < 20%

Which ED50 [1] does the source give for `COc1ccccc1OCC1SCCN1C(=O)CC(C)=O` (configuration not stated) here?
Its ED50 is 30 mg/kg.

What about the ED50 [6] of the same molecule?
The ED50 was 26 mg/kg.

What about the LD50 [2] of the same molecule?
The LD50 was > 1000 mg/kg.

Which ED50 [6] does the source give for `COc1ccccc1OCC1SCCN1C(=O)COC(C)=O` (configuration not stated) here?
The ED50 was 25 mg/kg.

And the LD50 [2]?
The LD50 was > 1000 mg/kg.

With `COc1ccccc1OCC1SCCN1C(=O)CSC(C)=O` (configuration not stated) [GUAISTEINE] as the molecule, how does the ED50 [9] read?
Its ED50 is 26 mg/kg.

What about the ED50 [8] of the same molecule?
Its ED50 is 17 mg/kg.

What about the LD50 [3] of the same molecule?
The LD50 was > 1000 mg/kg.

With `CCOC(=O)CCC(=O)N1CCSC1COc1ccccc1OC` (configuration not stated) as the molecule, how does the ED50 [1] read?
Its ED50 is 24 mg/kg.

And the LD50 [2]?
The LD50 was > 1000 mg/kg.

With `CCOC(=O)C(=O)N1CCSC1COc1ccccc1OC` (configuration not stated) as the molecule, how does the inhibition in vivo at 30 mg/kg [5] read?
Its inhibition in vivo at 30 mg/kg is < 20%.

And the LD50 [2]?
Its LD50 is > 1000 mg/kg.

What does the source list for `COc1ccccc1OCC1SCCN1C(=O)C(C)SC(C)=O` (configuration not stated)?
LD50 [3]: > 1000 mg/kg; inhibition in vivo at 30 mg/kg [4]: < 20%

Which ED50 [1] does the source give for `COc1ccccc1OCC1SCCN1C(=O)C(C)(C)C(=O)O` (configuration not stated) here?
The ED50 was 34 mg/kg.

What about the ED50 [6] of the same molecule?
Its ED50 is 21 mg/kg.

What about the LD50 [2] of the same molecule?
The LD50 was > 1000 mg/kg.

For `Cl.O=C(O)c1ccc(OCC2SCCN2C(=O)Cn2ccnc2)cc1` (configuration not stated), which inhibition in vivo at 30 mg/kg [5] is on record?
The inhibition in vivo at 30 mg/kg was < 20%.

What about the LD50 [2] of the same molecule?
Its LD50 is > 1000 mg/kg.
